Screening data as filed in PubChem BioAssay.
ARNT TACC3 PPI: disrupts binding between human ARNT and TACC3; Q9Y6A5; AlphaScreen His-ARNT PAS-B/GST-TACC3 binding, luminescence; TACC3 fragment carries E629A point mutation; inhibition, % at 9.99 µM; actives 0.66% (n = 390,000);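 active = mean inhibition of replicates at least 50% and at least half of replicates each reaching 50%; inconclusive = half or more replicates reach 50% but mean below 50%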
XiGFP reactiv: X-chromosome reactivation activator | AID 743238 | XiGFP mouse fibroblasts, % GFP-positive cells imaging, 3 d; cells co-treated with 5-aza-dC sensitizer; scaled so ellipticine positive control = 100% | activation, % at 7.58 µM | actives 0.055% (n = 360,000);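 active = mean normalized replicate activation at least 10% and every replicate at or above 10%; inconclusive = only one of the two criteria met; inactive = mean below 10% and not all replicates reach 10%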
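Schedule: 3 d treatment, 15 min room-temperature fixation; system: 68-5-11 XiGFP fibroblast line; buffer or medium: DMEM plus 5-aza-dC sensitizer; control set: ellipticine 6 µM positive control; compound: one concentration, pinned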
HGIII-sPLA2 inh: Inhibits HGIII-sPLA2 liposome hydrolysis, primary screen | inhibition, % at 12.2 µM | actives 0.56% (n = 370,000) | AID 743126 | QFRET BODIPY PC-A2 liposome hydrolysis, fluorescence;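 active = inhibition above mean plus 3 SD of compounds lying within the high and low control bounds, cut at about 19% in these data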
NSD2 HMT inh: blocks human histone methyltransferase NSD2; O96028; NSD2 peptide methylation, AlphaScreen, 120 min; inhibition, % at 12.5 µM; actives 0.54% (n = 310,000); in the data active = inhibition above about 50%
SR-BI DiI-HDL act: SR-BI HDL lipid transfer activation; activation, % at 12.5 µM; CHO ldlA[mSR-BI] cells, DiI-HDL uptake fluorescence, 3 h; 100 = double the neutral-control signal; AID 504775; actives 0.096% (n = 320,000);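 active = mean replicate activation of at least 60% and every replicate at or above 60%; inconclusive = mean or all-replicate condition met, but not both; inactive = mean below 60% and not all replicates reaching 60%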
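Test system: SR-BI-overexpressing, LDLR-lacking CHO cells; Also added: labelled HDL, 10 µg/mL; Measured by: bottom-read cell fluorescence after medium removal, ex 550/em 595 nm; Timing: 3 h uptake period with compound, 37 °C; Buffer or medium: F12, 0.5% BSA, 25 mM HEPES; Doses: single compound concentration, delivered by pin transfer.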
SR-BI DiI inh: mouse SR-BI HDL lipid transfer inhibition | Q61009 | ldlA[mSR-BI] CHO cells, DiI-HDL uptake fluorescence, 3 h | inhibition, % at 12.5 µM | actives 0.96% (n = 320,000);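 active = mean replicate inhibition of at least 70% and a set share of replicates each scoring 70 or more; inconclusive = meets just one of the two criteria; inactive = fails both criteria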
Target sequence (Q61009 whole entry, looked up): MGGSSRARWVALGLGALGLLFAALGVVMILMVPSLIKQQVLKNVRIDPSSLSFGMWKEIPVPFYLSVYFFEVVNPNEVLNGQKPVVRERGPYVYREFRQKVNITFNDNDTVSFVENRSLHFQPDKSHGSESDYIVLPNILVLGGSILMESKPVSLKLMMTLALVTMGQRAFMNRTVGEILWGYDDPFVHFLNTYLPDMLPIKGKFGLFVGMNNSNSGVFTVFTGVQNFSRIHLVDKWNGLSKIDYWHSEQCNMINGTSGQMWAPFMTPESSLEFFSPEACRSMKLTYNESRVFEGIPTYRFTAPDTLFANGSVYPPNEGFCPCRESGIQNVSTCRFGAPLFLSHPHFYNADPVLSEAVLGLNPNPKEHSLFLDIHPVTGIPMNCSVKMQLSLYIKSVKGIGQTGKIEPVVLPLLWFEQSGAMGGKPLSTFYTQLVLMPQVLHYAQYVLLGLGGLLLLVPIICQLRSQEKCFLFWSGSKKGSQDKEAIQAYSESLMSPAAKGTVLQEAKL
Alpha artifact: counter-screen for NSD2 inhibitors: AlphaScreen artifacts; shares compounds with NSD2 HMT inh; actives 9.4% (n = 1,500); AlphaScreen artifact counterscreen, preloaded methylated H4 peptide; AC35, µM (doses to about 10 µM); call rule not given here
Each line names hits and unclear results; the compound was inactive in the other large screens (follow-up assays come after a bar, where shown); ! = a repeat was not active. In the library only some 2% were active in any assay of this set; here they are far more common.

COc1cc2c(C#N)c(N3CCCC3)nc(N)c2c(N)n1	ARNT TACC3 PPI 34!, NSD2 HMT inh 68 | Alpha artifact inactive
CCOC(=O)CCCCC(=O)c1[nH]c(=O)[nH]c1CSc1nc(C)cc(=O)[nH]1	NSD2 HMT inh 106 (no result: XiGFP reactiv) | Alpha artifact inactive
CC(C)(C)c1ccccc1NC(=O)Nc1nc(C(N)c2ccccc2)cs1 (configuration not stated)	none (no result: ARNT TACC3 PPI, SR-BI DiI-HDL act, SR-BI DiI inh)
Cc1cc(Cl)c(OCCN2C(=O)NC(C)(C)C2=O)c(Br)c1	NSD2 HMT inh 71 (no result: XiGFP reactiv) | Alpha artifact inactive
O=C(CN1CCN(S(=O)(=O)c2ccc(Br)cc2)CC1)c1ccc(O)c(O)c1	NSD2 HMT inh 80 | Alpha artifact inactive
Cc1cc2ccccn2c1C(=O)c1ccc(Cl)cc1	none (no result: XiGFP reactiv)
CC(=O)Nc1ccc(SCCC2CCCCN2C)cc1 (configuration not stated)	NSD2 HMT inh 88 (no result: SR-BI DiI-HDL act, SR-BI DiI inh) | Alpha artifact inactive
COCCCN1C(=O)[C@H](CC(=O)N2CCSCC2)[C@]2(C(=O)OC)CCCCC=C12	none (no result: ARNT TACC3 PPI, XiGFP reactiv, NSD2 HMT inh, SR-BI DiI-HDL act, SR-BI DiI inh)
C[C@@H]1CN([C@@H](C)CO)S(=O)(=O)c2ccc(-c3ccccc3F)cc2O[C@@H]1CN(C)C(=O)C1CC1	none (no result: HGIII-sPLA2 inh, NSD2 HMT inh, SR-BI DiI-HDL act, SR-BI DiI inh)
O=C(NC1CCN(Cc2ccccc2)CC1)c1ccc(S(=O)(=O)NCc2ccco2)cc1	none
COC(=O)c1ccc(CSc2ccc3nnc(-c4ccc(F)cc4)n3n2)o1	none (no result: ARNT TACC3 PPI)
Cc1noc(C)c1S(=O)(=O)N1CCN(S(=O)(=O)c2ccccc2C#N)CC1	NSD2 HMT inh 107 (no result: SR-BI DiI-HDL act, SR-BI DiI inh) | Alpha artifact inactive
CCc1ccc(C(=O)NCc2ccc(Cl)cc2Cl)cc1	none
CCOc1cc(C(=O)NCC(=O)N2CCC3(CC2)NCCc2[nH]cnc23)cc(OCC)c1OCC	NSD2 HMT inh 56 | Alpha artifact inactive
O=C(NC(=S)N1CCN(c2c(Cl)cccc2[N+](=O)[O-])CC1)c1cccs1	none (no result: ARNT TACC3 PPI, XiGFP reactiv)
CCc1sc(C(=O)Nc2nc(C)cs2)cc1C	NSD2 HMT inh 51 | Alpha artifact inactive
CC12CC3(C)CC(C)(C1)CC(C(=O)NC1=NCCS1)(C2)C3	NSD2 HMT inh 121 (no result: XiGFP reactiv) | Alpha artifact inactive
O=C(Cn1cnc2c(cnn2-c2ccccc2)c1=O)OCc1ccccc1	NSD2 HMT inh 95 (no result: XiGFP reactiv) | Alpha artifact inactive
Cc1cccc(/C=N/n2c(-c3ccccc3)n[nH]c2=S)c1O	none
CCN1CCN(C(=O)C2=CC(c3ccc(C)cc3)=NS(=O)(=O)N2C)CC1	none (no result: NSD2 HMT inh)
Cc1ccc(-c2ccc3c(c2)O[C@H](CN(C)C(=O)Nc2ccccc2)[C@H](C)CN([C@@H](C)CO)S3(=O)=O)cc1	none (no result: HGIII-sPLA2 inh, NSD2 HMT inh, SR-BI DiI-HDL act, SR-BI DiI inh)
CCOC(=O)C1=C(C)OC2(O)c3ccccc3C(=O)C12O (configuration not stated)	NSD2 HMT inh 107 (no result: ARNT TACC3 PPI, SR-BI DiI-HDL act, SR-BI DiI inh) | Alpha artifact inactive
COc1cccc(C(C(=O)NC2CCCC2)N(C(=O)c2csnn2)C2CC2)c1 (configuration not stated)	NSD2 HMT inh 99 | Alpha artifact inactive
CCOC(=O)C1=C(COC(=O)[C@H](C)NS(=O)(=O)c2ccc(NC(C)=O)cc2)NC(=O)NC1C (some centres not stated)	none
CN(C(=S)NC(=O)C1(C)CC1(Cl)Cl)c1ccccc1 (configuration not stated)	NSD2 HMT inh 59 (no result: XiGFP reactiv) | Alpha artifact inactive
CCN1CC2CCCC3(C1)C(=O)NC1(CCCCC1)N=C23 (configuration not stated)	NSD2 HMT inh 56 (no result: XiGFP reactiv) | Alpha artifact inactive
CCCC#Cc1ccc2c(c1)O[C@H](CN(C)C(=O)Nc1ccccc1F)[C@H](C)CN([C@@H](C)CO)S2(=O)=O	none (no result: HGIII-sPLA2 inh, NSD2 HMT inh, SR-BI DiI-HDL act, SR-BI DiI inh)
CCOc1ccccc1NC(=O)C1CCCN1C(=O)c1cccs1 (configuration not stated)	NSD2 HMT inh 108, SR-BI DiI-HDL act 87 (no result: ARNT TACC3 PPI) | Alpha artifact inactive
O=C(c1ccccc1)c1cc2ccccc2oc1=O	NSD2 HMT inh 113 | Alpha artifact inactive
CC(=O)N(/N=C1\Sc2ccccc2C1=O)c1ccccc1C	ARNT TACC3 PPI 59, NSD2 HMT inh 56 (no result: XiGFP reactiv) | Alpha artifact inactive
CC1(C2CC2)NC(=O)N(CC(=O)N2CCN(S(=O)(=O)c3ccc(F)c(F)c3)CC2)C1=O (configuration not stated)	none (no result: ARNT TACC3 PPI)
O=C1NN(c2ccc(Cl)cc2)C(=O)/C1=C\c1ccc(-c2cccc(C(=O)O)c2)o1	NSD2 HMT inh 54 | Alpha artifact inactive
CN(c1ccccc1)c1ncnc2c1ncn2C	NSD2 HMT inh 121.9 | Alpha artifact inactive
CCOc1ccc(C(N)=O)cc1OC	none (no result: XiGFP reactiv)
O=C(Nc1cc(C(F)(F)F)ccc1Cl)c1ccc(NC(=O)C(F)(F)F)cc1	none
C=CCn1c(SCc2ccc3c(c2)OCO3)nc2scc(-c3ccco3)c2c1=O	NSD2 HMT inh 117 (no result: XiGFP reactiv) | Alpha artifact inactive
CCCCn1c(NS(=O)(=O)c2ccccc2)c(S(=O)(=O)c2ccc(C)cc2)c2nc3ccccc3nc21	HGIII-sPLA2 inh 27, NSD2 HMT inh 102 | Alpha artifact inactive
COc1ccc(-n2nnnc2-c2cnc(N3CCCC3)nc2C(F)(F)F)cc1	NSD2 HMT inh 52 (no result: XiGFP reactiv) | Alpha artifact inactive
COc1ccc(CNC(=O)c2nnn(-c3cccc(C(F)(F)F)c3)c2N)cc1	NSD2 HMT inh 51 | Alpha artifact inactive
CN(Cc1nc2ccccc2c(=O)[nH]1)C(=O)c1cc2c(s1)CCCCC2	NSD2 HMT inh 52 | Alpha artifact inactive
COc1ccc(S(=O)(=O)N(C)CC(=O)NCCN2CCOCC2)cc1Cl	NSD2 HMT inh 87 | Alpha artifact inactive
c1ccc(N2CCN(CC3CCCCC3)CC2)cc1	none
Cc1ccc(-n2nc3c(=O)n(CC(=O)NCc4ccccc4)nc(C)c3c2C)cc1	NSD2 HMT inh 80 | Alpha artifact inactive
CC(=O)C1=C(O)C(=O)N(Cc2cccnc2)C1c1ccccc1 (configuration not stated)	NSD2 HMT inh 131 (no result: XiGFP reactiv) | Alpha artifact inactive
CC(COc1ccc([N+](=O)[O-])cc1Cl)CN1CCC(C(O)(c2ccccc2)c2ccccc2)CC1 (configuration not stated)	none (no result: ARNT TACC3 PPI, XiGFP reactiv, NSD2 HMT inh, SR-BI DiI-HDL act, SR-BI DiI inh)
CCN1/C(=C/c2ccc3ccccc3[n+]2CCCS(=O)(=O)[O-])C=Cc2cc(C)ccc21	none (no result: NSD2 HMT inh)
COc1ccccc1NC(=O)Nc1cccc(NC(C)=O)c1	none (no result: SR-BI DiI-HDL act, SR-BI DiI inh)
COc1ccccc1C(=O)NCCn1cc(SCC(=O)Nc2cc(C)on2)c2ccccc21	none (no result: XiGFP reactiv)
Cc1nn(C)c(C)c1CCC(=O)N1CCCC(Nc2ccc(C(C)C)cc2)C1 (configuration not stated)	none
